Activity calls are given as the source filed them. The calls are words filed in the database; no cut-off is given here.
How the values were obtained:
[1] = biological target: Protein arginine N-methyltransferase 5 (Mus musculus) (UniProt Q8CIG8); assay: Inhibition of PRMT5 in mouse oligodendrocyte progenitor cells assessed as decreased in number of differentiating cells in presence of 0.2 uM KAT inhibitor NU-9056 after 24 to 48 hrs by CNP and MBP staining based assay; conditions: Oligodendrocyte progenitor cell, time 24-48 hrs
Chain of Protein arginine N-methyltransferase 5 (Mus musculus) (Q8CIG8 whole entry): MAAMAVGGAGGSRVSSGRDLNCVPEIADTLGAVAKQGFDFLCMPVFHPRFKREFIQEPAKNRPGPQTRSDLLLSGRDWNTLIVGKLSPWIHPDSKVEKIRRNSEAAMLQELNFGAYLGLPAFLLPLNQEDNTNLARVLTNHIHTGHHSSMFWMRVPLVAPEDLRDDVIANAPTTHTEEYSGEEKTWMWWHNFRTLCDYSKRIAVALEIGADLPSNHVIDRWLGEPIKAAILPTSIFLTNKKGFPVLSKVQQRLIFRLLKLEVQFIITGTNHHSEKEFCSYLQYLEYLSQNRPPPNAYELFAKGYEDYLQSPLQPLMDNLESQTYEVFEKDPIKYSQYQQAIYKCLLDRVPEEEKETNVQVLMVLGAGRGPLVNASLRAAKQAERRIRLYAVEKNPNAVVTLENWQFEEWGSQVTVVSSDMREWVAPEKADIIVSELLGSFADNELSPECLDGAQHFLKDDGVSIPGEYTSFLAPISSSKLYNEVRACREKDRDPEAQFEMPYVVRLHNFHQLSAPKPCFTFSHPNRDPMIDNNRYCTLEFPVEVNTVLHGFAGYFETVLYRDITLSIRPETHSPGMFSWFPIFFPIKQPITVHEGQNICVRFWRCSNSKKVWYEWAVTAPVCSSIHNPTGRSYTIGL

[2] = Effect on cell proliferation in Trp53fl/fl wild type mouse oligodendrocyte progenitor cells at 10 nM by cell count assay; type: toxicity, cell-based; conditions: 0.01 µM
In short: (§1)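 Primary OPCs from Trp53fl/fl mice (P7 immunopanning for PDGFRα), uninfected, alongside Cre-retrovirus-infected Trp53−/− counterparts. Cultured in SATO medium with PDGF-AA 10 ng/ml + bFGF 20 ng/ml (proliferating) or without growth factors + T3 60 nM (differentiating). Treated ± 10 nM inhibitor, DMSO controls. Cell counts averaged over three biological replicates.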

[3] = biological target: Protein arginine N-methyltransferase 5 (Mus musculus) (UniProt Q8CIG8); assay: Inhibition of PRMT5 in mouse oligodendrocyte progenitor cells assessed as decrease in levels of H4R3me2s in presence of 0.2 uM KAT inhibitor NU-9056 after 24 to 48 hrs by immunoreactivity based analysis; conditions: Oligodendrocyte progenitor cell, time 24-48 hrs
[4] = biological target: Protein arginine N-methyltransferase 5 (Mus musculus) (UniProt Q8CIG8); assay: Inhibition of PRMT5 in mouse oligodendrocyte progenitor cells assessed as decrease in expression of P53-responsive genes ((Mdm2, Cdkn1a, Perp) in presence of 100 uM KAT inhibitor Butyrolactone-3 after 48 hrs by qRT-PCR analysis; type: cell-based; conditions: Oligodendrocyte progenitor cell
[5] = biological target: Protein arginine N-methyltransferase 5 (Mus musculus) (UniProt Q8CIG8); assay: Inhibition of PRMT5 in Trp53-/- mouse oligodendrocyte progenitor cells assessed as reduction of the number of cleaved caspase--3-positive CNP+ cells in differentiating OPCs; type: cell-based; conditions: Oligodendrocyte progenitor cell
In short: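 Trp53−/− OPCs (Trp53fl/fl OPCs infected with Cre retrovirus) and Trp53fl/fl OPCs held in differentiating conditions (no growth factors, 60 nM T3) with or without 10 nM inhibitor. Immunostained for CNP and cleaved caspase-3 with DAPI. CNP+/DAPI+ ratio and cleaved caspase-3 intensity from three biological replicates, expressed relative to untreated cells of the same genotype.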

[6] = biological target: Protein arginine N-methyltransferase 5 (Mus musculus) (UniProt Q8CIG8); assay: Inhibition of PRMT5 in mouse oligodendrocyte progenitor cells assessed as decreased in number of differentiating cells in presence of 100 uM KAT inhibitor Butyrolactone-3 after 24 to 48 hrs by CNP and MBP staining based assay; conditions: Oligodendrocyte progenitor cell, time 24-48 hrs
[7] = Effect on cell proliferation in mouse oligodendrocyte progenitor cells assessed as Ki67+/PDGFRalpha+ cell count measured after 12 to 48 hrs by immunoreactivity based assay; type: toxicity; conditions: time 12-48 hrs
In short: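 P7 mouse OPCs immunopanned for PDGFRα, kept proliferating in SATO medium with PDGF-AA and bFGF, then treated with inhibitor or DMSO. Cells fixed in 4% PFA and immunostained for PDGFRα and KI67. Double-positive (KI67+ PDGFRα+) cells counted by confocal imaging from three biological replicates.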

[8] = biological target: Protein arginine N-methyltransferase 5 (Mus musculus) (UniProt Q8CIG8); assay: Inhibition of PRMT5 in Trp53fl/fl wild type mouse oligodendrocyte progenitor cells assessed as decreased in number of differentiating cells at 10 nM by cell count assay; type: cell-based; in short: as §1
[9] = biological target: Protein arginine N-methyltransferase 5 (Mus musculus) (UniProt Q8CIG8); assay: Inhibition of PRMT5 in mouse oligodendrocyte progenitor cells assessed as decrease in expression of P53-responsive genes ((Mdm2, Cdkn1a, Perp) after 48 hrs by qRT-PCR analysis; type: cell-based; conditions: Oligodendrocyte progenitor cell
[10] = biological target: Protein arginine N-methyltransferase 5 (Mus musculus) (UniProt Q8CIG8); assay: Inhibition of PRMT5 in mouse oligodendrocyte progenitor cells assessed as decrease in levels of H4R3me2s incubated for 24 to 72 hrs by immunoreactivity based analysis; conditions: Oligodendrocyte progenitor cell, time 24-72 hrs
In short: (§2)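 Primary OPCs in growth-factor-free chemically defined medium, treated with DMSO or inhibitor over a time course. Fixed cells immunostained for H4R3me2s or H4K5ac. Nuclear pixel intensity measured by confocal imaging in an average of 395 cells per condition, three biological replicates.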

[11] = biological target: Protein arginine N-methyltransferase 5 (Mus musculus) (UniProt Q8CIG8); assay: Inhibition of PRMT5 in mouse oligodendrocyte progenitor cells assessed as decrease in expression of P53-responsive genes ((Mdm2, Cdkn1a, Perp) in presence of 0.2 uM KAT inhibitor NU-9056 after 48 hrs by qRT-PCR analysis; type: cell-based; conditions: Oligodendrocyte progenitor cell
[12] = biological target: Protein arginine N-methyltransferase 5 (Mus musculus) (UniProt Q8CIG8); assay: Inhibition of PRMT5 in mouse oligodendrocyte progenitor cells assessed as decrease in levels of H4R3me2s in presence of 100 uM KAT inhibitor Butyrolactone-3 after 24 to 48 hrs by immunoreactivity based analysis; conditions: Oligodendrocyte progenitor cell, time 24-48 hrs
[13] = biological target: Protein arginine N-methyltransferase 5 (Mus musculus) (UniProt Q8CIG8); assay: Inhibition of PRMT5 in mouse oligodendrocyte progenitor cells assessed as increase in levels of H4K5Ac at 10 nM incubated for 24 to 72 hrs by Western blot analysis; type: cell-based; conditions: Oligodendrocyte progenitor cell, time 24-72 hrs
[14] = biological target: Protein arginine N-methyltransferase 5 (Mus musculus) (UniProt Q8CIG8); assay: Inhibition of PRMT5 in mouse oligodendrocyte progenitor cells assessed as decrease in levels of H4R3me2s at 10 nM incubated for 24 to 72 hrs by Western blot analysis; type: cell-based; conditions: Oligodendrocyte progenitor cell, time 24-72 hrs
[15] = biological target: Protein arginine N-methyltransferase 5 (Mus musculus) (UniProt Q8CIG8); assay: Inhibition of PRMT5 in mouse oligodendrocyte progenitor cells assessed as increase in levels of H4K5Ac incubated for 24 to 72 hrs by immunoreactivity based analysis; conditions: Oligodendrocyte progenitor cell, time 24-72 hrs; in short: as §2
[16] = test system: Oligodendrocyte progenitor cell; assay: Inhibition of HDAC in mouse oligodendrocyte progenitor cells assessed as decreased in number of differentiating cells at 20 nM after 24 to 48 hrs by CNP and MBP staining based assay; conditions: time 24-48 hrs

O=C(NC[C@H](O)CN1CCc2ccccc2C1)c1ccnc(NC2CCC2)c1
inhibition [1]: inactive | Activity [2]: Toxic | inhibition [3]: inactive | inhibition [4]: inactive | inhibition [5]: Active | inhibition [6]: inactive | Activity [7]: Non-Toxic | inhibition [8]: Active | inhibition [9]: Active | inhibition [10]: Active | inhibition [11]: inactive | inhibition [12]: inactive | inhibition [13]: Active | inhibition [14]: Active | inhibition [15]: Active

CC(/C=C/C(=O)NO)=C\[C@@H](C)C(=O)c1ccc(N(C)C)cc1
inhibition [16]: Active

Source: ChEMBL document CHEMBL5712082, “PRMT5-mediated regulation of developmental myelination” (Nat Commun, 2018)
